By ΔTm is commonly meant the shift of the melting midpoint relative to a reference. Usually inhibition stands for the change of the read-out against control, counted positive when it falls. A word on the IC50: it is the concentration that inhibits the measured activity by half.

Activity calls are given as the source filed them. No cut-off for these calls is given here.

These results are taken from ChEMBL document CHEMBL3872217, “Structure-guided discovery of thiazolidine-2,4-dione derivatives as a novel class of Leishmania major pteridine reductase 1 inhibitors” (Eur J Med Chem, 2016).

Test [1] concerns the target T1, Pteridine reductase 1 (Leishmania major) (UniProt Q01782).
T1 sequence (whole entry): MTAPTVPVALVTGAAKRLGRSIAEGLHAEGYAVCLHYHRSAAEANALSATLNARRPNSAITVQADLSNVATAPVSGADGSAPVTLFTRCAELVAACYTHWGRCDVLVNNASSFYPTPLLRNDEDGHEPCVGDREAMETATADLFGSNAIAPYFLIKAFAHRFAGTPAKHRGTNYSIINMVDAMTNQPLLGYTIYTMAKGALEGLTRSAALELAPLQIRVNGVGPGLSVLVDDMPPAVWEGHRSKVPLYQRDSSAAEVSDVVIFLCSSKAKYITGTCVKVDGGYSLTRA
Put plainly: Binding affinity to Leishmania major recombinant N-terminal hexa-His tagged PTR1 expressed in Escherichia coli BL21(DE3) assessed as change in melting temperature at 50 uM at pH 4.7 by SYPRO orange dye based thermal shift assay. The essentials:
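Recombinant LmPTR1 from E. coli BL21(DE3) with pET-LmPTR1, Ni-NTA purified. Protein 5 μM in 50 mM sodium acetate pH 4.7 with SYPRO Orange (excitation 492, emission 610 nm); compound 50 μM from 1 mM DMSO stock; reference wells with DMSO only. Melt 25–85 °C at 1 °C per min; Tm from Boltzmann sigmoidal fit; triplicate; ΔTm compared by Kruskal-Wallis.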

Test [2] has as its target T1, Pteridine reductase 1 (Leishmania major). The test can be described thus: Noncompetitive inhibition of Leishmania major recombinant N-terminal hexa-His tagged PTR1 catalytic activity expressed in Escherichia coli BL21(DE3) at 25 to 45 uM at pH 4.7 in presence of saturating concentration of biopterin and varying levels of NADPH by double-reciprocal plot analysis. The method, boiled down: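 Inhibition mode measured under the 340 nm kinetic conditions (0.2 μM LmPTR1, 20 mM sodium citrate pH 4.7, 30 °C, 60 s). Biopterin held at saturating 40 μM; NADPH varied over 5.0, 7.5, 10.0, 20.0 and 40.0 μM at two fixed inhibitor concentrations. Analysed by double-reciprocal plots; means of at least three experiments.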

Test [3] shares this target. The test can be described thus: Effect on thermal stability of Leishmania major recombinant N-terminal hexa-His tagged PTR1 expressed in Escherichia coli BL21(DE3) by SYPRO orange dye based thermal shift assay. The essentials:
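Dose-response thermal stability run on Ni-NTA purified LmPTR1 (expressed from pET-LmPTR1 in E. coli BL21(DE3)) at 5 μM in 50 mM sodium acetate pH 4.7 with SYPRO Orange. Excitation 492 nm and emission 610 nm; ramp 25–85 °C, 1 °C per min. Tm taken from a Boltzmann sigmoidal fit against DMSO reference wells; done in triplicate.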

The target is the same in test [4]. The test can be described thus: Noncompetitive inhibition of Leishmania major recombinant N-terminal hexa-His tagged PTR1 catalytic activity expressed in Escherichia coli BL21(DE3) assessed as decrease in thermal shift stabilization at 50 uM at pH 4.7 in presence of varying levels of NADPH and constant biopterin substrate concentration by SYPRO orange dye based assay. The method, boiled down: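 Inhibition type probed by repeating the TSA screen (5 μM LmPTR1, 50 mM sodium acetate pH 4.7, SYPRO Orange, compound 50 μM) while varying NADPH at 0.0, 3.0, 6.25, 12.5 and 50 μM. Triplicate; ΔTm values compared by Kruskal-Wallis non-parametric ANOVA.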

Test [5] shares this target. Put plainly: Inhibition of Leishmania major recombinant N-terminal hexa-His tagged PTR1 catalytic activity expressed in Escherichia coli BL21(DE3) at 50 uM using biopterin as substrate measured for 60 sec in presence of NADPH by UV-visible spectrophotometric method relative to control.
For a further test, the target named is T2, Pteridine reductase 1 (Leishmania major, UniProt Q01782).
T2 sequence (Q01782 whole entry): T1 sequence (whole entry)
The test can be described thus: Inhibition of Leishmania major recombinant N-terminal hexa-His tagged PTR1 catalytic activity expressed in Escherichia coli BL21(DE3) using biopterin as substrate measured for 60 sec in presence of NADPH by UV-visible spectrophotometric method relative to control. The essentials: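 Spectrophotometric assay at 30 °C with purified recombinant LmPTR1 at 0.2 μM in 20 mM sodium citrate pH 4.7, with NADPH and biopterin cofactor/substrate. Compound added in 5% DMSO (v/v). NADPH consumption followed as the drop in absorbance at 340 nm over 60 s; triplicate. IC50 by non-linear regression over at least six inhibitor concentrations.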

As for `O=C1NC(=O)/C(=C/c2ccc(Cl)c(Cl)c2)S1`, in test [1], the ΔTm is 3.01 °C.

In the case of `O=C1NC(=O)/C(=C/c2cc(Cl)cc(Br)c2O)S1`, the ΔTm in test [1] is 11 °C. Also, the inhibition result in test [2], in test [4] and in test [5] was “Active” each time. Besides, the Activity in test [3] is over 200 µM. In addition, the half-inhibitory concentration (IC50) at Pteridine reductase 1 came to 44.7 µM.

Turning to `O=C1NC(=O)/C(=C/c2c(F)cccc2Br)S1`, the ΔTm in test [1] is 1.7 °C. Besides, the inhibition in test [5] came out at 36%. Further, on Pteridine reductase 1, the IC50 was determined as 589 µM.

Consider `COc1ccc(Br)c(/C=C2\SC(=O)NC2=O)c1`, for which, in test [1], the thermal shift (ΔTm) was over 1 °C.

As for `O=C1NC(=O)/C(=C/c2ccc(Cl)cc2Cl)S1`, the shift in melting temperature (ΔTm) in test [1] was over 1 °C.

With `O=C1NC(=O)/C(=C/c2c(Cl)cccc2Cl)S1`, the thermal shift (ΔTm) in test [1] is under 1 °C.

In the case of `O=C1NC(=O)/C(=C/c2cc(Cl)ccc2O)S1`, the shift in melting temperature (ΔTm) in test [1] is over 1 °C. In test [3], the Activity was over 200 µM. Also, in test [5], the inhibition result is “Active”. Further, at Pteridine reductase 1, the half-inhibitory concentration (IC50) turned out to be 75.9 µM.
